Compounds with a hit are over-represented: about 2.5% of the library has one in this group of screens.
TCR-CD3 inh: blocks the human TCR-CD3 interaction | TAMRA-labeled TCR probe fluorescence, biochemical | AID 651800 | inhibition, % at 9.4 µM | actives 0.37% (n = 360,000); in the data active = inhibition above about 19%;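 also: recombinant mutant TCR 2C K166C tagged with TAMRA read by polarization; 0% = receptor in buffer alone and 100% = receptor with positive control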
PRMT1 FP inh: blocks human protein arginine methyltransferase 1. actives 1.3% (n = 370,000). recombinant PRMT1, activity-based probe fluorescence polarization. Q99873. inhibition, % at 2.79 µM. AID 652257;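 active = inhibition above about 21% made by adding two undisclosed values, limit read from the data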
mABHD4 FP: ABHD4 (mouse) inhibition, primary FP screen | Q8VD66 | purified mABHD4, FP-Rh probe fluorescence polarization | inhibition, % at 8.92 µM | actives 0.54% (n = 370,000) | AID 720543;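 active = inhibition exceeding the mean over every tested compound plus 3 SD, cut at about 30% in these data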;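 also: 0% = plate median of compound wells and 100% = S159A mutant with DMSO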
Target sequence (Q8VD66 whole entry, looked up): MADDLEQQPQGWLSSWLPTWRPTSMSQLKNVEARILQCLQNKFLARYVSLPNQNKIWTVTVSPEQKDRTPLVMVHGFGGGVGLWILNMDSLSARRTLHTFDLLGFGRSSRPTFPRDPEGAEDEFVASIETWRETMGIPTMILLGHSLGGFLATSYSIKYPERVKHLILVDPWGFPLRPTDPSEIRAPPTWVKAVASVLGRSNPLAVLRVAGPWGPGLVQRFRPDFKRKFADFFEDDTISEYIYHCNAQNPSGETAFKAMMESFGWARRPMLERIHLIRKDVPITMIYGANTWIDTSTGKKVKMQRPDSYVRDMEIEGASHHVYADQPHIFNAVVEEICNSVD
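System: mouse ABHD4 enzyme, wild type / Medium: HEPES pH 7.0, NaCl, Pluronic buffer / Reagent: FP-Rh activity-based fluorescent probe / Control set: S159A mutant high control, sample median low control / Detection: fluorescence polarization with parallel and perpendicular emission, 525/598 nm / Schedule: 45 min + 60 min at 25 °C / Compound dosing: 8.92 µM, single dose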
HTRA1 inhibitor: inhibitors of human serine peptidase HTRA1. recombinant HTRA1, FP-rhodamine activity-based probe, fluorescence polarization. inhibition, % at 5.96 µM. actives 0.5% (n = 340,000); in the data active = inhibition above about 36%;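 also: 0% = enzyme with DMSO and 100% = wells lacking enzyme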
SIAE primary: human SIAE inhibition, primary screen; Q9HAT2; SIAE FP-Rh probe binding, fluorescence polarization; inhibition, % at 9.66 µM; actives 0.69% (n = 370,000); AID 1053197;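 active = inhibition above a cutoff: mean of compounds within the control limits plus 3 SD of those, cut at about 17% in these data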;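 also: 0% = plate median of compound wells and 100% = probe without SIAE protein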
SIAE confirm: human SIAE inhibition, confirmation; AID 1117263; inhibition, % at 9.66 µM; actives 13% (n = 2,300); shares compounds with SIAE primary; SIAE FP-Rh activity-based probe, fluorescence polarization;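 active = mean inhibition of the replicates above the hit cutoff set in the primary screen, cut at about 17% in these data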;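 also: 0% = SIAE with DMSO and probe and 100% = probe without SIAE; inhibitors lower polarization as more probe stays unbound to SIAE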
* = called active by the depositor; / = no result given.

SMILES | TCR-CD3 inh | PRMT1 FP inh | mABHD4 FP | HTRA1 inhibitor | SIAE primary | SIAE confirm
Cc1cc(Cl)ccc1NC(=O)COC(=O)c1cc([N+](=O)[O-])ccc1N1CCOCC1 | 11 | -5 | -6 | -7 | 5 | /
COc1cc2[nH]c(=S)nc(NCCCOC(C)C)c2cc1OC | -1 | -2 | 3 | 3 | 24* | -4
NC(=O)c1ncn([C@@H]2O[C@H](C(=O)Nc3ccc(C(=O)N4CCCCC4)cc3)[C@@H](O)[C@H]2O)n1 | -6 | -3 | -2 | / | 18* | 18*
COc1cc(C(=O)NCCc2ncccc2C)ccc1OC1CCN(C(C)=O)CC1 | -7 | 6 | 0 | 3 | 0 | /
COc1c(S(=O)(=O)N2CCN(C(=O)c3ccco3)CC2)ccc(Cl)c1Cl | 6 | -1 | -3 | 0 | 73* | 2
Cc1cc(NS(=O)(=O)c2ccc(NC(=O)CSc3nnc(-c4cnccn4)n3-c3ccccc3)cc2)nc(C)n1 | / | -4 | -2 | / | 1 | /
Cc1ccnc(NC(=O)c2cccc(S(=O)(=O)NCc3ccccc3)c2)c1 | 3 | -10 | -8 | -20 | 21* | -3
COc1cc(/C=N/NC(=O)c2cc(-c3ccccc3)sc2N)cc(OC)c1OC | 4 | 0 | 5 | / | 31* | -45
CCN1CCN(Cc2c(O)ccc3c2O/C(=C\C=C\c2ccccc2OC)C3=O)CC1 | -13 | 14 | -6 | 1 | -9 | /
CC(C)CN1C(=O)[C@]2(CC(=O)N(C)C2c2ccccc2)c2cc(-n3cc(CN(C)C)nn3)ccc21 (some centres undefined) | / | -2 | 3 | / | 18* | 5
CC(C)CC(=O)Nc1nnc(-c2ccco2)s1 | 5 | 0 | -7 | 1 | 18* | -1
Cc1ccc(N2C(=O)CC(Sc3ncccc3C(=O)O)C2=O)cc1 (centres undefined) | 4 | 1 | 0 | 2 | 12 | /
Cc1ccccc1CN1CCCCC(NC(=O)c2cccc(C(F)(F)F)c2)C1=O (centres undefined) | / | -5 | -1 | / | 0 | /
CCC1NC(=O)c2cc3ccccc3cc2-n2c1nc1cc(C)cc(C)c1c2=O (centres undefined) | -3 | -1 | -4 | -24 | 17* | -1
O=C(Nc1ccc(F)cc1)c1ccc2ncsc2c1 | -1 | 9 | 2 | -13 | -5 | /
O=C(CCc1ccccc1)N[C@H]1/C(=N/O)CCC[C@]12C(=O)N(Cc1ccccc1)c1ccccc12 | / | 2 | -7 | / | 7 | /
COC(=O)c1ccccc1NC(=O)c1ccccc1OC | 9 | -1 | 0 | -6 | -4 | /
Cc1ccc(SCCN2CCC(C(C)(C)C)CCC2=O)cc1 (centres undefined) | 3 | 2 | 8 | -20 | -2 | /
COC(=O)[C@H]1C[C@@H]1[C@H](NC(=O)[C@H]1C[C@@H]1[C@H](NC(=O)OCc1ccccc1)c1ccccc1)c1ccccc1 | -2 | -1 | -14 | -24 | 20* | -3
CCOC(=O)/C(O)=C(\C#N)c1nc2ccccc2[nH]1 | -2 | 4 | 15 | 11 | 5 | /
CC(C)c1ccc(OCC(=O)NC2CC(C)(C)NC(C)(C)C2)c(Br)c1 | 9 | 0 | 3 | 3 | 18* | -4
CCC(c1ccccc1)c1noc(CCN(CC)CC)n1 (centres undefined) | -3 | -2 | -4 | -1 | 20* | 0
COc1ccc2ccccc2c1/C=N\NC(=O)c1cccnc1 | 1 | 0 | -5 | / | -12 | /
Cc1c2ccncc2cc2c1[nH]c1ccccc12 | 7 | 1 | 28 | -9 | 2 | /
CC(=O)N1CCC2(CC1)C/C(=N\NC(=S)Nc1ccc(C)cc1)c1cc(O)ccc1O2 | -1 | 2 | 19 | 3 | 26* | -23
SMILES | TCR-CD3 inh | PRMT1 FP inh | mABHD4 FP | HTRA1 inhibitor | SIAE primary | SIAE confirm
COC(=O)[C@]12C[C@H](CC(=O)N3CCCC3)C(=O)N(CCc3ccc(OC)c(OC)c3)C1=C[C@H](C(C)C)O[C@@H]2C1CC1 | / | 4 | -2 | / | -1 | /
CCOc1ccc(-n2c(SCC(=O)Nc3cccc4ccccc34)nnc2-c2cccs2)cc1 | / | 0 | -3 | / | -1 | /
Cn1nc([N+](=O)[O-])c(C(C#N)c2nc3ccccc3n2C)c(Cl)c1=O (centres undefined) | 9 | 19 | 23 | 21 | 27* | 9
O=C(CCc1ccccc1)Nc1cccc(S(=O)(=O)N2CCOCC2)c1 | -2 | 2 | 2 | 7 | 25* | -10
CC(C)CC(c1nc2ccccc2[nH]1)n1c(-c2ccccc2Br)nc2ccccc21 (centres undefined) | -4 | -1 | -16 | / | -6 | /
CC(Sc1ncn[nH]1)C(=O)NCc1ccccc1 (centres undefined) | -10 | 4 | -4 | 2 | 1 | /
COCCN(Cc1ccc(C)cc1)C(=O)[C@H]1O[C@@H](n2cnc(C(N)=O)n2)[C@H](O)[C@@H]1O | -7 | 4 | -8 | / | 21* | 20*
CCOCN(C(=O)Cn1cnc2ccccc21)c1c(C)cccc1CC | -5 | -1 | 3 | -3 | 18* | -2
Cc1nc(SCC(=O)N(CC(C)C)C2CCS(=O)(=O)C2)c2ccccc2n1 (centres undefined) | 0 | 2 | 3 | 3 | 17* | -1
Cc1cc2c(nc1C)CCCN2S(=O)(=O)c1ccc(C#N)cc1 | 0 | 2 | 3 | / | -3 | /
O=C1CC(c2ccccc2)=NN1c1nc(-c2ccccc2)cs1 | 5 | 9 | 23 | -6 | -2 | /
CN(C(=O)COC(=O)c1ccc(Cl)c(S(=O)(=O)N2CCCCCC2)c1)C1CCS(=O)(=O)C1 (centres undefined) | -1 | -3 | 4 | -1 | 19* | 3
C[C@@H]1[C@H](O)[C@@H](C)/C=C/C=C/C=C/C=C/C=C/C=C/C=C/[C@H](OC2O[C@H](C)[C@@H](O)[C@H](N)[C@@H]2O)C[C@@H]2O[C@](O)(C[C@@H](O)C[C@@H](O)[C@H](O)CC[C@@H](O)C[C@@H](O)CC(=O)O[C@H]1C)C[C@H](O)[C@H]2C(=O)O (some centres undefined) | / | 3 | -7 | / | -3 | /
O=S(=O)(Nn1c(O)c(C=C2N=c3ccccc3=N2)sc1=S)c1ccccc1 | -4 | 17 | 14 | -5 | -5 | /

Assay outcomes (PubChem BioAssay)
